Experiment [1] relates to Candida albicans. Description: Antifungal activity against Candida albicans 1 at 60 ug/disc after 24 hrs by disc diffusion method. The conditions noted are these: for zone of inhibition at 60 µg/disc: read-out: IZ. The format is functional. In short, it runs like this:
(§1)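 Yeast suspensions (C. albicans strains 1, 2) and mycelial suspensions (F. oxysporum strains 1, 2; Mucor sp.) spread on YPG (0.3% yeast extract, 0.5% peptone, 1% glucose) or PDA agar. Compound applied on filter-paper discs at the stated amount; 28 °C, 24 h. Read-out is inhibition zone diameter. Controls: 50% v/v DMSO vehicle, cycloheximide, amphotericin B.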
(Agar diffusion results depend on both activity and mobility in agar.)

Experiment [2] has as its system Candida albicans. Description: Antifungal activity against Candida albicans 1 at 40 ug/disc after 24 hrs by disc diffusion method. Type of experiment: functional. The conditions noted are these: for zone of inhibition at 40 µg/disc: read-out: IZ. In short, it runs like this:
as §1

The test system of experiment [3] is Candida albicans. Description: Antifungal activity against Candida albicans 1 at 100 ug/disc after 24 hrs by disc diffusion method. Type of experiment: functional. The conditions noted are these: read-out: IZ. The essentials:
as §1

Experiment [4] concerns Candida albicans. Nature of the experiment: Antifungal activity against Candida albicans 2 at 40 ug/disc after 24 hrs by disc diffusion method. The conditions noted are these: for zone of inhibition at 40 µg/disc: read-out: IZ. Type of experiment: functional. In short, it runs like this:
as §1

For experiment [5], the system named is Candida albicans. Description: Antifungal activity against Candida albicans 2 at 60 ug/disc after 24 hrs by disc diffusion method. Type of experiment: functional. The conditions noted are these: for zone of inhibition at 60 µg/disc: read-out: IZ. The essentials:
as §1

For experiment [6], the system named is Candida albicans. Description: Antifungal activity against Candida albicans 2 at 100 ug/disc after 24 hrs by disc diffusion method. The conditions noted are these: read-out: IZ. The format is functional. The essentials:
as §1

In experiment [7] the test system is Fusarium oxysporum. Nature of the experiment: Antifungal activity against Fusarium oxysporum 1 at 40 ug/disc after 24 hrs by disc diffusion method. The format is functional. The following applies: for zone of inhibition at 40 µg/disc: read-out: IZ. In short, it runs like this: as §1
The subject of experiment [8] is Fusarium oxysporum. Nature of the experiment: Antifungal activity against Fusarium oxysporum 1 at 60 ug/disc after 24 hrs by disc diffusion method. Type of experiment: functional. The following applies: for zone of inhibition at 60 µg/disc: read-out: IZ. The essentials:
as §1

In experiment [9] the test system is Fusarium oxysporum. Description: Antifungal activity against Fusarium oxysporum 1 at 100 ug/disc after 24 hrs by disc diffusion method. The format is functional. The conditions noted are these: read-out: IZ. The essentials:
as §1

In experiment [10] the test system is Fusarium oxysporum. Nature of the experiment: Antifungal activity against Fusarium oxysporum 2 at 40 ug/disc after 24 hrs by disc diffusion method. The format is functional. The following applies: for zone of inhibition at 40 µg/disc: read-out: IZ. The essentials:
as §1

Experiment [11] concerns Fusarium oxysporum. Description: Antifungal activity against Fusarium oxysporum 2 at 60 ug/disc after 24 hrs by disc diffusion method. The conditions noted are these: for zone of inhibition at 60 µg/disc: read-out: IZ. The format is functional. The essentials:
as §1

In experiment [12] the test system is Fusarium oxysporum. Description: Antifungal activity against Fusarium oxysporum 2 at 100 ug/disc after 24 hrs by disc diffusion method. Type of experiment: functional. The conditions noted are these: read-out: IZ. In short, it runs like this: as §1
For experiment [13], the system named is Mucor. Nature of the experiment: Antifungal activity against Mucor at 40 ug/disc after 24 hrs by disc diffusion method. Type of experiment: functional. The essentials:
as §1

The test system of experiment [14] is Mucor. Nature of the experiment: Antifungal activity against Mucor at 60 ug/disc after 24 hrs by disc diffusion method. Type of experiment: functional. The essentials:
as §1

The test system of experiment [15] is Mucor. Description: Antifungal activity against Mucor at 100 ug/disc after 24 hrs by disc diffusion method. Type of experiment: functional. In short, it runs like this:
as §1

Experiment [16] has as its system Candida albicans. Description: Antifungal activity against Candida albicans 1 after 24 hrs by disc diffusion method. Type of experiment: functional. The essentials:
(§2)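 Disc diffusion on Candida albicans strains 1 and 2 (yeast suspension), Fusarium oxysporum strains 1 and 2 and Mucor sp. (mycelial suspension), spread on YPG or PDA agar. Compound at graded amounts per filter-paper disc, 28 °C for 24 h. MIC taken as the lowest amount giving a 2 mm inhibition zone. Controls: 50% v/v DMSO vehicle, cycloheximide, amphotericin B.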

For experiment [17], the system named is Candida albicans. Nature of the experiment: Antifungal activity against Candida albicans 2 after 24 hrs by disc diffusion method. The format is functional. In short, it runs like this:
as §2

Experiment [18] has as its system Fusarium oxysporum. Nature of the experiment: Antifungal activity against Fusarium oxysporum 1 after 24 hrs by disc diffusion method. The format is functional. In short, it runs like this: as §2
The subject of experiment [19] is Fusarium oxysporum. Description: Antifungal activity against Fusarium oxysporum 2 after 24 hrs by disc diffusion method. The format is functional. In short, it runs like this: as §2
In experiment [20] the test system is Benjaminiella poitrasii. Description: Inhibition of Benjaminiella poitrasii chitin synthase at 4 ug/mL. The essentials: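 Chitin synthase from Benjaminiella poitrasii measured with and without compound at 4 µg/ml, using a non-radioactive chitin synthase assay. Nikkomycin Z used as reference.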
The test system of experiment [21] is Benjaminiella poitrasii. Nature of the experiment: Inhibition of yeast hypha transition at 20 ug/mL after 4 hrs.

Here are results for seven compounds from ChEMBL document CHEMBL1137451, “Synthesis and evaluation of antifungal properties of a series of the novel 2-amino-5-oxo-4-phenyl-5,6,7,8-tetrahydroquinoline-3-carbonitrile and its analogues” (Bioorg Med Chem, 2007).

Structures are written as SMILES. The source made the active and inactive calls. The rule behind the calls is not given here.

For the compound `COc1ccc(-c2c(C#N)c(N)nc3c2C(=O)CCC3)cc1`, the zone of inhibition at 60 µg/disc in [1] and in [5] was 3 mm in each case. Also, the result in experiment [2], in experiment [4], in experiment [7], in experiment [8], in experiment [11] and in experiment [13] was inactive. For the same compound, the outcome in experiment [14] and in experiment [15] was inactive. Moreover, the zone of inhibition at 100 µg/disc in [3] came to 4 mm; in experiment [6], 4 mm; in experiment [9], 6 mm; in experiment [12], 6 mm. In addition, in [10], the zone of inhibition at 40 µg/disc is 3 mm. For the same compound, the MIC in experiment [16] is 60 µg/disc; in experiment [17], 60 µg/disc; in experiment [18] it was 100 µg/disc; in experiment [19], 100 µg/disc. In experiment [20], this compound yielded an inhibition of 81%. In addition, in experiment [21], the inhibition at 20 µg/mL was 95%.
Turning to `COc1cc(-c2c(C#N)c(N)nc3c2C(=O)CCC3)cc(OC)c1OC`, the outcome in experiment [1], in experiment [2], in experiment [4], in experiment [5], in [13] and in experiment [14] was inactive. Also, the outcome in experiment [15] was inactive. The zone of inhibition at 100 µg/disc in [3] is 7 mm; in [6], 7 mm; in experiment [9] it was 4 mm; in experiment [12], 4 mm. Also, the zone of inhibition at 40 µg/disc in experiment [7] and in experiment [10] was 2 mm in each case. The zone of inhibition at 60 µg/disc in experiment [8] and in experiment [11] was 2 mm in each case. For the same compound, the MIC in experiment [16] worked out at 100 µg/disc; in [17], 100 µg/disc; in experiment [18], 20 µg/disc; in [19] it was 20 µg/disc. Moreover, the inhibition in [20] was determined as 81%. Also, the inhibition at 20 µg/mL in experiment [21] worked out at 95%.
Take `N#Cc1c(N)nc2c(c1-c1cccc(NC(=O)Nc3cccc(-c4c(C#N)c(N)nc5c4C(=O)CCC5)c3)c1)C(=O)CCC2`: the zone of inhibition at 60 µg/disc was 3 mm in [1], 3 mm in experiment [5], 2 mm in experiment [8] and 2 mm in experiment [11]. Further, the zone of inhibition at 40 µg/disc in [2] and in experiment [4] was 3 mm in each case. The zone of inhibition at 100 µg/disc in experiment [3] is 7 mm; in [6] it was 7 mm; in experiment [9] it was 6 mm; in experiment [12] it was 6 mm. Moreover, the result in experiment [7], in experiment [10], in experiment [13], in experiment [14] and in experiment [15] was inactive. Further, the MIC in experiment [16] came out at 40 µg/disc; in experiment [17], 40 µg/disc; in experiment [18], 60 µg/disc; in experiment [19], 60 µg/disc. This compound showed an inhibition in experiment [20] of 91%. The compound further yielded an inhibition at 20 µg/mL in experiment [21] of 95%.
Turning to `N#Cc1c(N)nc2c(c1-c1cccc(N3C(=O)C=CC3=O)c1)C(=O)CCC2`, the zone of inhibition at 60 µg/disc in experiment [1] turned out to be 5 mm; in [5], 5 mm; in [8], 3 mm; in experiment [11], 3 mm. Further, the zone of inhibition at 40 µg/disc in experiment [2], in [4], in experiment [7] and in experiment [10] was 3 mm throughout. Moreover, the zone of inhibition at 100 µg/disc in experiment [3], in [6], in [9] and in experiment [12] was 7 mm in each case. In addition, the result in [13], in experiment [14] and in experiment [15] was inactive. Besides, the MIC in [16], in experiment [17], in experiment [18] and in experiment [19] was 40 µg/disc throughout. In [20], this compound had an inhibition of 91%. Moreover, the inhibition at 20 µg/mL in experiment [21] is 95%.
Turning to `Cc1ccc(-c2c(C(N)=O)c(N)nc3c2C(=O)CCC3)cc1`, the zone of inhibition at 60 µg/disc in experiment [1], in [5] and in experiment [11] was 2 mm in each case. Moreover, the result in [2], in experiment [4], in experiment [7], in experiment [8], in experiment [10] and in experiment [13] was inactive. The outcome in [14] and in experiment [15] was inactive. For the same compound, the zone of inhibition at 100 µg/disc in experiment [3], in [6], in experiment [9] and in experiment [12] was 4 mm each time. Moreover, the MIC was 60 µg/disc in [16], 60 µg/disc in experiment [17], 100 µg/disc in experiment [18] and 100 µg/disc in experiment [19]. In [20], the inhibition was determined as 66%. This compound also gave an inhibition at 20 µg/mL in experiment [21] of 95%.
Turning to `CC(=O)Nc1nc2c(c(-c3ccc(C)cc3)c1C#N)C(=O)CCC2`, the zone of inhibition at 60 µg/disc in experiment [1], in experiment [5], in experiment [8] and in [11] was 3 mm throughout. For the same compound, the result in experiment [2], in [4], in [7], in [10], in [13] and in experiment [14] was inactive. In addition, the result in experiment [15] was inactive. The zone of inhibition at 100 µg/disc in experiment [3] worked out at 7 mm; in [6], 7 mm; in experiment [9], 5 mm; in [12] it was 5 mm. Besides, the MIC in [16], in experiment [17], in [18] and in experiment [19] was 60 µg/disc each time. For the same compound, the inhibition in experiment [20] was 66%. Also, in [21], 20 µg/mL produced 90% inhibition.
With `C[C@@H]1C[C@@H]([C@H](O)CC2CC(=O)NC(=O)C2)C(=O)[C@@H](C)C1` [CYCLOHEXIMIDE], the zone of inhibition at 60 µg/disc was 4 mm in experiment [1], 4 mm in experiment [5], 5 mm in [8] and 5 mm in [11]. In addition, the zone of inhibition at 40 µg/disc in experiment [2] was 2 mm; in experiment [4], 2 mm; in experiment [7] it was 3 mm; in experiment [10] it was 3 mm. The zone of inhibition at 100 µg/disc in experiment [3], in experiment [6], in [9] and in [12] was 7 mm each time. Moreover, the outcome in experiment [13], in experiment [14] and in experiment [15] was inactive. The MIC in experiment [16] turned out to be 40 µg/disc; in experiment [17] it was 40 µg/disc; in experiment [18], 20 µg/disc; in experiment [19], 20 µg/disc.

In general, inhibition refers to the share of the control response that was lost under treatment. The low end stands for a weak effect, the high end for a strong effect.
